Compound activity from PubChem BioAssay.
CHRM5 antagonist = human M5 muscarinic receptor antagonists, primary screen, CHO cells, Fluo-8 calcium fluorescence. Muscarinic acetylcholine receptor M5 (Homo sapiens), P08912. CHO-hM5 cells, ACh EC80. inhibition, % at 3 µM. hit rate 0.59% among 360,000. AID 624040, 2012;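 active means inhibition above a per-plate cutoff, the mean of that plate's test compounds plus 3 SD, cut at about 27% in these data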
CHRM5 agonist = human M5 muscarinic receptor agonists, primary screen, CHO-K1 cells, Fluo-8 calcium fluorescence; hit rate 0.19% among 360,000; CHO-K1 hM5 cells; 0% DMSO wells, 100% maximal acetylcholine response; Muscarinic acetylcholine receptor M5 (Homo sapiens), P08912; activation, % at 3 µM;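 active means activation above the run's mean over test compounds plus 3 SD, cut at about 23% in these data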;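 further: signal is peak over basal fluorescence ratio across the kinetic read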
CHRM1 PAM = human M1 muscarinic receptor positive allosteric modulators, primary screen, CHO-K1 cells, Fluo-8 calcium fluorescence, 1536-well | activation, % at 3 µM | AID 588819, 2011 | CHO-K1 hM1, ACh EC20; 0% = ACh EC20, 100% = maximal ACh | hit rate 0.088% among 360,000; in the data active means activation above about 19%, passing the limit was not always enough
Target sequence (P11229 whole entry, looked up): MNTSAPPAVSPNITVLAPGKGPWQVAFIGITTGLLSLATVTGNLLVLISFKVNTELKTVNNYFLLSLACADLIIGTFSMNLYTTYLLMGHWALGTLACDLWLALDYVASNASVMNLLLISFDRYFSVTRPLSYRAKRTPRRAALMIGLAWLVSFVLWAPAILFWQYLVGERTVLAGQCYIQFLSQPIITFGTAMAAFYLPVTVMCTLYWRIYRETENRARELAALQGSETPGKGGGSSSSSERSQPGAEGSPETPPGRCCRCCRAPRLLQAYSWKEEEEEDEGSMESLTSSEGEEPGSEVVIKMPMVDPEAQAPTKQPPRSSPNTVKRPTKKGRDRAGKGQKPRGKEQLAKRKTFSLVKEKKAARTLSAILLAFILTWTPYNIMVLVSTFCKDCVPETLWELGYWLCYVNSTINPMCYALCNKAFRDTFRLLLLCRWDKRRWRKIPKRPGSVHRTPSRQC
CHRM1 antagonist = human M1 muscarinic receptor antagonists, primary screen, CHO-K1 cells, Fluo-8 calcium fluorescence, 1536-well | CHO-K1 hM1, ACh EC80 antagonist | inhibition, % at 3 µM | hit rate 1.3% among 360,000;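 active means percent inhibition above its own plate's cutoff, namely the mean of that plate's compound wells plus 3 SD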;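 further: peak over basal fluorescence ratio during 140 s after agonist addition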
CHRM5 PAM = human M5 muscarinic receptor positive allosteric modulators, primary screen, CHO-K1 cells, Fluo-8 calcium fluorescence; CHO-K1 hM5, ACh EC20 PAM; 0% = ACh EC20, 100% = ACh EC100; activation, % at 3 µM; hit rate 0.3% among 360,000;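 active means activation above the run cutoff, the mean activation of all test compounds plus 3 SD, cut at about 18% in these data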
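Assay system: CHO-K1 hM5 cells. Also added: acetylcholine at EC20 concentration, added after compound. Dosing: 3 µM, single dose. Times: compound preincubation 140 s before EC20 acetylcholine addition. Signal: Fluo-8 calcium fluorescence. Measure: % activation relative to EC20 and EC100 ACh responses. Repeats: singlicate, one well per test compound.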
M1 ag = human M1 muscarinic receptor agonists, primary screen, Fluo-8 calcium fluorescence, CHO-K1 cells, HTS; CHO-K1 hM1, agonist mode; 0% DMSO, 100% acetylcholine EC100; hit rate 0.33% among 360,000; activation, % at 3 µM; Muscarinic acetylcholine receptor M1 (Homo sapiens), P11229;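 active means activation above the run's mean compound activation plus 3 SD, cut at about 16% in these data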;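 further: peak over basal fluorescence ratio within a 140 s kinetic read after compound addition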
Of the large screens only hits and unclear results are named; the others gave an inactive call. In the library only some 2.2% were active in any assay of this set; here they are far more common.

O=C(NCc1cccnc1)C1CC2c3ccccc3C1c1ccccc12 (configuration not stated)	none
COc1ccc(NC(=O)C(C)Oc2ccc(/C(C)=N\O)cc2)cc1 (configuration not stated)	CHRM5 agonist 27.2, M1 ag 17.2
C[C@@H]1CN([C@H](C)CO)C(=O)Cc2cc(NS(=O)(=O)c3cn(C)cn3)ccc2O[C@H]1CN(C)S(=O)(=O)c1ccc(Cl)cc1	none
C=CCn1c2c(c(=O)[nH]c1=S)CN(C(C)c1ccccc1)CN2 (configuration not stated)	none
O=C(c1cc(C2CC2)nn1-c1ccccc1)N1CCN(S(=O)(=O)c2cccc(F)c2)CC1	CHRM1 antagonist 30
O=c1nc(-c2ccccc2)c2cc(SC(F)F)ccc2[nH]1	CHRM1 PAM 28
CC(C)C[C@H]1CNC(=S)N1CC1CCN(CC2CCCC2)CC1	none
COc1ccc2nc(C)cc(NCc3ccc(F)cc3)c2c1	CHRM5 antagonist 32.1, CHRM1 antagonist 28.7
COc1ccc(C(=O)N(C)CCCC2CCCC2)cc1OC1CCN(C(C)C)CC1	CHRM1 antagonist 30
CCOC(=O)c1c(NC(=O)CSc2nc3cccnc3n2C)sc(C(C)=O)c1C	none
c1ccc2cc(CSCc3nc4ccccc4[nH]3)ccc2c1	none
Cn1c(C(=O)OC(C(=O)NC2CCCCC2)c2cccnc2)cc2sccc21 (configuration not stated)	CHRM5 antagonist 41
CC(=O)NS(=O)(=O)c1ccc(NC(=O)c2cccc(S(=O)(=O)N3CCc4ccccc43)c2)cc1	none
Cn1cnc2cc(NCc3ccccc3Cl)ccc21	none
Cc1ccccc1C[n+]1cccc2ccccc21	none
O=C(Nc1nc(-c2ccccc2)cs1)c1ccco1	none
O=C1NC(Cc2ccccc2)C(=O)Nc2ccc(Br)cc21 (configuration not stated)	none
CCN(CC(=O)NC1CC1)S(=O)(=O)c1ccc(OC)cc1	none
CC1=CC(C)(C)n2c(O)c(N=NC(N)=S)c3cccc1c32	none
CCCC1=NN2C(=N)/C(=C\c3cc(C)n(Cc4ccccc4)c3C)C(=O)N=C2S1	CHRM5 agonist 36.1, CHRM1 antagonist 77.5, M1 ag 59.2
CCc1cc2c3c(c1)C(C)CC(C)(C)N3C(=O)C2=O (configuration not stated)	CHRM5 agonist 26
Cc1nn(CC(=O)Nc2ccc3c(c2)nc(CCN2CCCCC2)n3C)c(=O)c2ccccc12	CHRM1 antagonist 40
CCN(CC)c1ccc(C2C(C(C)=O)C(=O)CC(C)(O)C2C(C)=O)cc1 (configuration not stated)	none
COc1ccc(NC(=O)CCCNC(=O)Cn2cnc3sc(C)c(C)c3c2=O)c(OC)c1	CHRM1 antagonist 22
O=P(c1ccccc1)(c1ccccc1)C(O)c1ccc(Br)cc1 (configuration not stated)	none
COc1cccc(CN(C)C(=O)c2cc(COc3ccc4ncccc4c3)on2)c1	CHRM5 antagonist 40, CHRM1 antagonist 50
O=C(Nc1ccc(Cl)cc1)c1ccc(CN2CCc3ccccc3C2)cc1	none
O=C(CCCN1CCC(C(=O)c2ccc(F)cc2)CC1)c1ccc(F)cc1	CHRM1 antagonist 89
Cc1cccc(NS(=O)(=O)c2cccc(C(=O)N3CCN(C/C=C/c4ccccc4)CC3)c2)c1	CHRM1 antagonist 32
CC1=CC=CC2=NC(=O)CC(C)(C(=O)N(CC(=O)NC3CCCC3)c3ccc(F)cc3)N12 (configuration not stated)	none
CC(CN1CCCCC1)OC(=O)c1cc2ccccc2o1 (configuration not stated)	CHRM1 antagonist 36.9
COc1ccc(OCC(=O)N2N=C(C)CC2(O)C(F)(F)F)cc1 (configuration not stated)	none
Cc1nc(NC(=O)c2ccco2)sc1-c1csc(Nc2ccc(Cl)cc2Cl)n1	CHRM5 agonist 47
CN(C)c1ccc2nc3c(=O)[nH]c(=O)nc-3n(CC(O)C(O)C(O)CO)c2c1 (configuration not stated)	M1 ag 18.1
CC(=NNc1nc2ccccc2o1)c1ncccn1	CHRM5 antagonist 51
CC(=O)NC(Cc1ccccc1)C(=O)NC1CCN(C(=O)NC2CCCCC2)CC1 (configuration not stated)	none
CCC/C(=N\NC(=O)c1ccco1)c1ccc(Cl)s1	none
Cc1ccc2c(c1)sc[n+]2Cc1ccccc1	CHRM5 PAM 21
COc1ccc(CCNC(=O)CSc2nc3[nH]ncc3c(=O)n2-c2ccc(Br)cc2)cc1OC	M1 ag 25
CC1CCCN(C(=O)COC(=O)c2cc(-c3cccs3)nn2-c2ccccc2)C1 (configuration not stated)	CHRM1 antagonist 46
COc1cccc(NC(=O)Nc2cc(C(=O)O)ccc2C)c1	none
CC(Cc1cccs1)NC(=O)Nc1ccc([N+](=O)[O-])cc1 (configuration not stated)	CHRM5 antagonist 29.6
CC(=O)Nc1cc(-c2cccc(F)c2)cn2c(-c3ccccc3)cnc12	none
CC(C)N1CCC(N2CCN(Cc3ccc(-c4ccc(Cl)cc4)o3)CC2CCO)CC1 (configuration not stated)	none
CC(C)CNC(=O)COC(=O)C1c2ccccc2Oc2ccccc21	none
CCCCC(=O)NNC(=S)NC(=O)c1ccc(C)cc1	M1 ag 39
Cc1ccc(C(=O)Nn2c(N)c(S(=O)(=O)c3ccc(C)cc3)c3nc4ccccc4nc32)cc1	CHRM1 antagonist 20
COc1ccc(-c2coc3c(C(=O)NCc4ccc(OC)c(OC)c4)cccc23)c(C)c1	CHRM5 antagonist 36, CHRM1 antagonist 44
O=C1CCCCC(=O)N(c2ccccc2)c2ccccc21	CHRM5 PAM 18
COc1cc2c(cc1OC)C1CCc3cc4c(cc3C1N=C2)OCO4 (configuration not stated)	none
CSc1ncccc1C(=O)N1CCN(S(=O)(=O)c2ccc(C)cc2)CC1	none
CCN(CC)c1ccc(N2C(=O)CSC2=S)cc1	none
CCOC(=O)c1[nH]c2ccc(OC)cc2c1NC(=O)CN1CCc2ccccc2C1	CHRM1 antagonist 23
